Data published in ChEMBL document CHEMBL3769399, “Synthesis and cytotoxic activities of some pyrazoline derivatives bearing phenyl pyridazine core as new apoptosis inducers” (Eur J Med Chem, 2016).

What was measured:
HepG2 [1] = assay: Antiproliferative activity against human HepG2 cells assessed as cell viability after 24 hrs by MTT assay; type: functional, cell-based; conditions: HepG2, 24 h
Procedure, shortened: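 HepG2 grown as monolayer in DMEM plus 10% fetal calf serum and penicillin/streptomycin at 37 °C, 5% CO2. Plated overnight at 10^3 cells/well and exposed 24 h to five levels (0–100) diluted in complete medium from a 1% DMSO stock. WST-1 absorbance at 450 nm gave blank-corrected % viability versus untreated control, from which IC50 was derived.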

MCF7 [2] = assay: Antiproliferative activity against human MCF7 cells assessed as cell viability after 24 hrs by MTT assay; type: functional, cell-based; conditions: MCF7, 24 h
Procedure, shortened: (§1)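 Monolayers in DMEM (A549) or RPMI (MCF-7) with 10% fetal calf serum, penicillin and streptomycin at 37 °C and 5% CO2. Seeded overnight at 10^3 cells/well, then dosed at 0–100 from a serum-free stock in 1% DMSO diluted in complete medium. After 24 h, viability was read by WST-1 premix at 450 nm and blank-corrected against untreated cells. IC50 given as mean with standard error.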

A549 [3] = assay: Antiproliferative activity against human A549 cells assessed as cell viability after 24 hrs by MTT assay; type: functional, cell-based; conditions: A549, 24 h; procedure, shortened: as §1
[4] = Antiproliferative activity against human Caco2 cells assessed as cell viability after 24 hrs by MTT assay; type: functional, cell-based; conditions: Caco-2, 24 h
Procedure, shortened: (§2)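 CaCo-2 kept in RPMI with 10% fetal calf serum and antibiotics at 37 °C, 5% CO2. Cells were seeded at 10^3 per well overnight, then treated 24 h at 0, 5, 10, 50 and 100, diluted from a stock containing 1% DMSO. Viability came from WST-1 read at 450 nm, blank-subtracted and normalised to untreated cells.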

[5] = Cytotoxicity against HEK293 cells assessed as cell viability at 10 uM after 24 hrs by MTT assay; type: cell-based; conditions: human, read-out: Activity
Procedure, shortened: (§3)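 Human embryonic kidney 293 cells, as normal-cell counterpart, treated at four levels (10, 100, 200, 300). Percentage of viable cells reported with SE at each level, and IC50 estimated.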

HEK293 = assay: Cytotoxicity against HEK293 cells assessed as cell viability after 24 hrs by MTT assay; type: cell-based; conditions: Homo sapiens, HEK293, 24 h; procedure, shortened: as §3
[6] = Cytotoxicity against HEK293 cells assessed as cell viability at 100 uM after 24 hrs by MTT assay; type: cell-based; conditions: human, read-out: Activity; procedure, shortened: as §3
MCF7 [7] = assay: Induction of necrosis in human MCF7 cells at 10 uM by annexin V-FITC/ethidium homodimer III staining-based flow cytometry relative to control; type: functional
Procedure, shortened: (§4)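 Treated cells at 2–3×10^5/mL were resuspended in 1X binding buffer and stained with FITC-Annexin V (apoptosis) plus Ethidium Homodimer III (necrosis) for 15 min at room temperature in the dark. Buffer was added and FACS was read within 1 h. Percent induction is the compound's apoptotic or necrotic fraction minus that of untreated negative control.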

[8] = Cytotoxicity against HEK293 cells assessed as cell viability at 200 uM after 24 hrs by MTT assay; type: cell-based; conditions: human, read-out: Activity; procedure, shortened: as §3
MCF7 [9] = assay: Induction of apoptosis in human MCF7 cells at 10 uM by annexin V-FITC/ethidium homodimer III staining-based flow cytometry relative to control; type: functional; procedure, shortened: as §4
[10] = Cytotoxicity against HEK293 cells assessed as cell viability at 300 uM after 24 hrs by MTT assay; type: cell-based; conditions: human, read-out: Activity; procedure, shortened: as §3
HepG2 [11] = assay: Induction of apoptosis in human HepG2 cells at 10 uM by annexin V-FITC/ethidium homodimer III staining-based flow cytometry relative to control; type: functional; procedure, shortened: as §4
HepG2 [12] = assay: Induction of necrosis in human HepG2 cells at 10 uM by annexin V-FITC/ethidium homodimer III staining-based flow cytometry relative to control; type: functional; procedure, shortened: as §4
[13] = Antiproliferative activity against human Caco2 cells assessed as cell viability at 10 uM after 24 hrs by MTT assay; type: functional; conditions: Caco-2, 24 h, read-out: Activity; procedure, shortened: as §2
A549 [14] = assay: Induction of apoptosis in human A549 cells at 10 uM by annexin V-FITC/ethidium homodimer III staining-based flow cytometry relative to control; type: functional; procedure, shortened: as §4
A549 [15] = assay: Induction of necrosis in human A549 cells at 10 uM by annexin V-FITC/ethidium homodimer III staining-based flow cytometry relative to control; type: functional; procedure, shortened: as §4
MCF7 [16] = assay: Induction of apoptosis in human MCF7 cells assessed as increase in caspase 3 activation at IC50 using Ac-Asp-Glu-Val-Asp-pNA as substrate after 24 hrs by colorimetric assay relative to control; type: functional
Procedure, shortened: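 MCF-7 cells were grown in RPMI with 10% fetal calf serum, penicillin and streptomycin at 37 °C under 5% CO2, then seeded at 5 × 10^5 cells/well and treated for 24 h. After the medium was removed, cells were lysed with lysis buffer and shaken for 10 min. Lysate was added to caspase-3 reaction buffer containing diluted substrate. The increase in A405 was read over 30 min and expressed relative to untreated controls.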

Caco-2 [17] = assay: Induction of necrosis in human Caco2 cells at 10 uM by annexin V-FITC/ethidium homodimer III staining-based flow cytometry relative to control; type: functional; procedure, shortened: as §4
Caco-2 [18] = assay: Induction of apoptosis in human Caco2 cells at 10 uM by annexin V-FITC/ethidium homodimer III staining-based flow cytometry relative to control; type: functional; procedure, shortened: as §4

Row | SMILES | IC50 (HepG2 [1]) [µM] | IC50 (MCF7 [2]) [µM] | IC50 (A549 [3]) [µM] | IC50 [4] [µM] | viability at 24 h, 10 µM [5] [%] | IC50 (HEK293) [µM] | viability at 24 h, 100 µM [6] [%] | Activity (MCF7 [7]) [%] | viability at 24 h, 200 µM [8] [%] | Activity (MCF7 [9]) [%] | viability at 24 h, 300 µM [10] [%] | Activity (HepG2 [11]) [%] | Activity (HepG2 [12]) [%] | viability at 10 µM [13] [%] | Activity (A549 [14]) [%] | Activity (A549 [15]) [%] | fold change (FC) (MCF7 [16]) | Activity (Caco-2 [17]) [%] | Activity (Caco-2 [18]) [%]
1 | COc1ccc(C2CC(c3ccc(Cl)cc3)=NN2c2ccc(-c3ccccc3)nn2)c(OC)c1 (stereo not drawn) | > 100 | > 100 | > 100 | > 100 | – | – | – | – | – | – | – | – | – | – | – | – | – | – | –
2 | COc1cc(C2CC(c3ccc(Cl)cc3)=NN2c2ccc(-c3ccccc3)nn2)cc(OC)c1OC (stereo not drawn) | > 100 | 100 | 83.3 | > 100 | – | – | – | – | – | – | – | – | – | – | – | – | – | – | –
3 | Fc1ccc(C2CC(c3ccc(Cl)cc3)=NN2c2ccc(-c3ccccc3)nn2)cc1 (stereo not drawn) | 10 | 3.75 | > 100 | > 100 | 85.9 | > 300 | 82.3 | 1.98 | 75.8 | 32.1 | 68.8 | – | – | – | – | – | – | – | –
4 | c1ccc(C2=NN(c3ccc(-c4ccccc4)nn3)C(c3ccccc3)C2)cc1 (stereo not drawn) | 10 | 23.8 | > 100 | 40.9 | – | – | – | – | – | – | – | – | – | – | – | – | – | – | –
5 | Fc1ccc(C2CC(c3ccccc3)=NN2c2ccc(-c3ccccc3)nn2)cc1 (stereo not drawn) | 8.42 | 100 | 89.2 | 10 | 93.7 | > 300 | 91.9 | – | 86.3 | – | 78.6 | 30.5 | 8.84 | 50 | – | – | – | – | –
6 | Clc1ccc(C2=NN(c3ccc(-c4ccccc4)nn3)C(c3ccccc3)C2)cc1 (stereo not drawn) | 8.75 | 10 | 96.7 | 100 | 84 | > 300 | 81.6 | – | 78.1 | – | 71.6 | 22.7 | 23.45 | – | – | – | – | – | –
7 | Clc1ccc(C2=NN(c3ccc(-c4ccccc4)nn3)C(c3ccc(Cl)cc3)C2)cc1 (stereo not drawn) | 10 | 8.8 | > 100 | > 100 | 85.6 | > 300 | 81.7 | 0.1 | 79.8 | 39 | 76.4 | – | – | – | – | – | – | – | –
8 | Clc1ccc(C2CC(c3ccccc3)=NN2c2ccc(-c3ccccc3)nn2)cc1 (stereo not drawn) | 6.31 | 100 | 100 | 100 | 96.6 | > 300 | 91.2 | – | 88.3 | – | 74 | 44.4 | 4.4 | – | – | – | – | – | –
9 | COc1cc(C2CC(c3ccccc3)=NN2c2ccc(-c3ccccc3)nn2)cc(OC)c1OC (stereo not drawn) | 100 | 70 | 83.8 | > 100 | – | – | – | – | – | – | – | – | – | – | – | – | – | – | –
10 | COc1ccc(C2=NN(c3ccc(-c4ccccc4)nn3)C(c3cc(OC)c(OC)c(OC)c3)C2)cc1 (stereo not drawn) | > 100 | 100 | > 100 | > 100 | – | – | – | – | – | – | – | – | – | – | – | – | – | – | –
11 | COc1ccc(C2=NN(c3ccc(-c4ccccc4)nn3)C(c3ccc(OC)cc3)C2)cc1 (stereo not drawn) | > 100 | 100 | > 100 | > 100 | – | – | – | – | – | – | – | – | – | – | – | – | – | – | –
12 | COc1ccc(C2=NN(c3ccc(-c4ccccc4)nn3)C(c3ccc(OC)cc3OC)C2)cc1 (stereo not drawn) | > 100 | 100 | 100 | > 100 | – | – | – | – | – | – | – | – | – | – | – | – | – | – | –
13 | FC(F)(F)c1ccc(C2CC(c3ccccc3)=NN2c2ccc(-c3ccccc3)nn2)cc1 (stereo not drawn) | 10 | 100 | 9.16 | 50 | 89.8 | > 300 | 86.2 | – | 82.3 | – | 70.8 | – | – | – | 46.6 | 11.11 | – | – | –
14 | FC(F)(F)c1ccc(C2CC(c3ccc(Cl)cc3)=NN2c2ccc(-c3ccccc3)nn2)cc1 (stereo not drawn) | 8.33 | 1.67 | > 100 | 10 | 92.7 | > 300 | 87.7 | 1.26 | 84.6 | 27.2 | 79.1 | 24.8 | 4.97 | 50 | – | – | 5 | 1.87 | 13.4
15 | COc1ccc(C2CC(c3ccccc3)=NN2c2ccc(-c3ccccc3)nn2)c(OC)c1 (stereo not drawn) | 100 | > 100 | 9.56 | > 100 | 85.2 | > 300 | 82.9 | – | 81.1 | – | 74.2 | – | – | – | 27 | 1.04 | – | – | –
16 | COc1ccc(C2CC(c3ccccc3)=NN2c2ccc(-c3ccccc3)nn2)cc1 (stereo not drawn) | > 100 | 100 | 91.7 | > 100 | – | – | – | – | – | – | – | – | – | – | – | – | – | – | –
17 | COc1ccc(C2=NN(c3ccc(-c4ccccc4)nn3)C(c3ccccc3)C2)cc1 (stereo not drawn) | > 100 | > 100 | 75.9 | > 100 | – | – | – | – | – | – | – | – | – | – | – | – | – | – | –
18 | COc1ccc(C2=NN(c3ccc(-c4ccccc4)nn3)C(c3ccc(F)cc3)C2)cc1 (stereo not drawn) | 9.16 | 20 | > 100 | 18.1 | – | – | – | – | – | – | – | – | – | – | – | – | – | – | –
19 | COc1ccc(C2CC(c3ccc(Cl)cc3)=NN2c2ccc(-c3ccccc3)nn2)cc1 (stereo not drawn) | > 100 | 100 | 100 | > 100 | – | – | – | – | – | – | – | – | – | – | – | – | – | – | –
20 | COc1ccc(C2=NN(c3ccc(-c4ccccc4)nn3)C(c3ccc(Cl)cc3)C2)cc1 (stereo not drawn) | > 100 | 58 | 100 | > 100 | – | – | – | – | – | – | – | – | – | – | – | – | – | – | –
21 | COc1ccc(C2=NN(c3ccc(-c4ccccc4)nn3)C(c3ccc(C(F)(F)F)cc3)C2)cc1 (stereo not drawn) | > 100 | 46.8 | > 100 | 65 | – | – | – | – | – | – | – | – | – | – | – | – | – | – | –
22 | COc1cccc2c1C(=O)c1c(O)c3c(c(O)c1C2=O)C[C@@](O)(C(=O)CO)C[C@@H]3O[C@H]1C[C@H](N)[C@H](O)[C@H](C)O1 [DOXORUBICIN] | – | – | – | 3 | – | – | – | – | – | – | – | – | – | – | – | – | – | – | –
